14-3-3 Bad inh: disrupts binding of bovine 14-3-3 zeta to phospho-Bad peptide; AID 781; TR-FRET 14-3-3zeta/Dy647-pBad peptide displacement, 1 h; inhibition, % at 21.7 µM; hit rate 0.71% among 220,000; P63103;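 active = inhibition above about 70%, limit read from the data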
Hck Nef HTS: human Hck-Nef kinase inhibition | Recombinant Hck-YEEI plus Nef, Z-Lyte FRET kinase assay | inhibition, % at 20 µM | P08631 | AID 463187 | hit rate 0.68% among 220,000;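 active = Hck-Nef kinase inhibition above about 50%, limit read from the data; inactive = inhibition below that limit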
Target sequence (P08631 whole entry, looked up): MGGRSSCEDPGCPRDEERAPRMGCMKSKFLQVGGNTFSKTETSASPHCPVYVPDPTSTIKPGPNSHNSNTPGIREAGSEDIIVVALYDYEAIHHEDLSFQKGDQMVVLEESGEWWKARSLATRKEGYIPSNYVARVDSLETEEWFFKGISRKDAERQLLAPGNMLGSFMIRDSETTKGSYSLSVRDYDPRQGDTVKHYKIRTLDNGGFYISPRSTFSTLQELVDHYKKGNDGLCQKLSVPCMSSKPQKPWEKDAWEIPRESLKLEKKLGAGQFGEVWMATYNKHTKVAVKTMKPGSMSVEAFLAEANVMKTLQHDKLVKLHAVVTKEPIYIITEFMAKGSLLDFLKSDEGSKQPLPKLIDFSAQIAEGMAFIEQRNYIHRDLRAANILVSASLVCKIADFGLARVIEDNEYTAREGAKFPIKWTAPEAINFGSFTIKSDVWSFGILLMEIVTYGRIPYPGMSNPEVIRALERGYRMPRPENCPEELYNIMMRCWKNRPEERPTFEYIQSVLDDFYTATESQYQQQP
Mcl1 Bid PPI: disrupts binding of human Mcl-1 to Bid peptide | Q07820 | TR-FRET Mcl-1/Bid-Dy647 peptide binding, 1536-well | inhibition, % at 21.7 µM | hit rate 0.97% among 220,000;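 active = compounds that cut the binding signal by more than half at the single screening dose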;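 also: His-tagged Mcl-1 with europium anti-His antibody binding Bid BH3 peptide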
Mcl-1 Bim block: inhibitors of Bim-Mcl-1 interaction, human; Bead-based flow cytometry, Bim peptide-Mcl-1 binding; AID 1009; inhibition, % at 10 µM; hit rate 0.1% among 190,000; Q07820; in the data active = inhibition above about 40%
Biofilm kill mix: mixture kills Candida albicans biofilm cells; hit rate 0.02% among 120,000; C. albicans biofilm persisters + clotrimazole, fluorescence viability; primary screen in compound mixtures of four per well; inhibition, % at 7.6 µM;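 active = inhibition above 30.3% in the primary screen of four-compound pools, then above 30% when the compound was retested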;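 also: compounds exposed to preformed 24 h biofilms for 48 h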
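Incubation: 24 h biofilm formation, then 48 h compound exposure, 37 °C | Material: C. albicans biofilms | Buffer or medium: RPMI/MOPS medium, pH 7.0 | Measured by: 2-h Alamar Blue fluorescence, 535/590 nm excitation/emission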
Mcl1-Noxa inh: disrupts binding of human Mcl-1 to Noxa peptide | TR-FRET Mcl-1/Noxa peptide binding, 2 h | inhibition, % at 21.7 µM | hit rate 1.5% among 220,000 | AID 1022;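 active = compounds that cut the protein-peptide binding signal by more than 50% relative to plate controls in a single-dose test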;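 also: His-tagged Mcl-1 with rhodamine Noxa BH3 peptide and terbium anti-His antibody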
Hits are given with their value; [ ] = dose if it differs, or a comment. Compounds with a hit are over-represented: about 3.2% of the library has one in this group of screens.

What do the screens show for `CCOCCCn1c(=N)c(C(=O)NCc2ccc3c(c2)OCO3)cc2c(=O)n3cccc(C)c3nc21`?
14-3-3 Bad inh: inactive; Hck Nef HTS: inactive; Mcl1 Bid PPI: inactive; Mcl-1 Bim block: inactive; Mcl1-Noxa inh: inactive

Results for O=C(N/N=C/c1ccncc1)c1cccc(S(=O)(=O)Nc2ccc(Cl)cc2)c1 ?
14-3-3 Bad inh: inactive; Hck Nef HTS: inactive; Mcl1 Bid PPI: 78.8; Biofilm kill mix: inactive; Mcl1-Noxa inh: inactive

How did Cc1ccc(S(=O)(=O)Nc2ccccc2C(=O)OC(C)C(=O)Nc2ccc3ccccc3c2)cc1[N+](=O)[O-] (stereo not drawn) do in these assays?
14-3-3 Bad inh: inactive; Hck Nef HTS: inactive; Mcl1 Bid PPI: inactive; Mcl-1 Bim block: inactive; Biofilm kill mix: inactive; Mcl1-Noxa inh: inactive

What do the screens show for `O=C(c1ccc(=O)[nH]c1)N(Cc1ccco1)C1(C(=O)NC2CCCC2)CCCCC1`?
Hck Nef HTS: inactive; Mcl1 Bid PPI: inactive; Mcl-1 Bim block: inactive; Mcl1-Noxa inh: inactive

Results for O=C1NCCn2ccc(=O)cc21 ?
14-3-3 Bad inh: inactive; Hck Nef HTS: inactive; Mcl1 Bid PPI: inactive; Biofilm kill mix: inactive; Mcl1-Noxa inh: inactive

Results for O=C1CC(N2CCN(S(=O)(=O)c3ccccc3)CC2)C(=O)N1c1ccccc1 (stereo not drawn) ?
14-3-3 Bad inh: inactive; Hck Nef HTS: inactive; Mcl1 Bid PPI: inactive; Biofilm kill mix: inactive; Mcl1-Noxa inh: 92

Results for COc1ccc(C)cc1NC(=O)NCc1ccc(F)cc1 ?
14-3-3 Bad inh: inactive; Hck Nef HTS: inactive; Mcl1 Bid PPI: inactive; Mcl-1 Bim block: inactive; Biofilm kill mix: inactive; Mcl1-Noxa inh: inactive

How did O=C(COc1ccc2ccccc2c1Br)NC(=S)Nc1cccc(CO)c1 do in these assays?
14-3-3 Bad inh: inactive; Hck Nef HTS: inactive; Mcl1 Bid PPI: 52.2; Mcl-1 Bim block: inactive; Biofilm kill mix: inactive; Mcl1-Noxa inh: inactive

What do the screens show for `CCCOC(=O)c1ccc(NC(=O)c2cc(Cl)ccc2OC)cc1`?
14-3-3 Bad inh: inactive; Hck Nef HTS: inactive; Mcl1 Bid PPI: inactive; Mcl-1 Bim block: inactive; Biofilm kill mix: inactive; Mcl1-Noxa inh: inactive

Results for CCc1ccc(CCC(=O)Nc2ccc(C)cc2C)o1 ?
14-3-3 Bad inh: inactive; Hck Nef HTS: inactive; Mcl1 Bid PPI: 84; Mcl-1 Bim block: inactive; Mcl1-Noxa inh: inactive

Results for O=S(=O)(c1ccccc1F)N1CCN(Cc2nc3ccccc3[nH]2)CC1 ?
14-3-3 Bad inh: 82; Hck Nef HTS: inactive; Mcl1 Bid PPI: 79; Mcl-1 Bim block: inactive; Mcl1-Noxa inh: inactive

Results for COn1c(C)c(C)c2c3nonc3ccc21 ?
14-3-3 Bad inh: 95; Hck Nef HTS: inactive; Mcl1 Bid PPI: inactive; Biofilm kill mix: inconclusive; Mcl1-Noxa inh: inactive

How did CCN(CC)c1ccc(NC(=O)c2cc(Cl)ccc2OC)cc1 do in these assays?
14-3-3 Bad inh: inactive; Hck Nef HTS: inactive; Mcl1 Bid PPI: inactive; Mcl-1 Bim block: inactive; Mcl1-Noxa inh: 65.8

Results for COc1ccc(C2CC(=O)C3=C(C2)Nc2ccccc2NC3c2coc3ccccc3c2=O)cc1OC (stereo not drawn) ?
14-3-3 Bad inh: inactive; Hck Nef HTS: inactive; Mcl1 Bid PPI: inactive; Mcl-1 Bim block: 42.0; Biofilm kill mix: inactive; Mcl1-Noxa inh: inactive

Results for CCOc1ccc(NC(=O)CN2C(=O)CSC(C)C2=O)cc1 (stereo not drawn) ?
14-3-3 Bad inh: inactive; Hck Nef HTS: inactive; Mcl1 Bid PPI: inactive; Mcl-1 Bim block: inactive; Biofilm kill mix: inactive; Mcl1-Noxa inh: inactive

How did CCOCCCNC(=O)C(NC(=O)c1ccc(NC(C)=O)cc1)c1ccc(C)cc1 (stereo not drawn) do in these assays?
14-3-3 Bad inh: inactive; Hck Nef HTS: inactive; Mcl1 Bid PPI: inactive; Mcl-1 Bim block: inactive; Biofilm kill mix: inactive; Mcl1-Noxa inh: inactive

Results for COc1ccc(C(=O)N(C)C2CCN(C)CC2)cc1S(=O)(=O)Nc1cc(Cl)ccc1Cl ?
14-3-3 Bad inh: inactive; Hck Nef HTS: inactive; Mcl1 Bid PPI: inactive; Biofilm kill mix: inactive; Mcl1-Noxa inh: inactive

How did Cc1ccc(NC(=O)NC(=O)CN2C(=O)NC3(CCCCCCC3)C2=O)c(C)c1 do in these assays?
14-3-3 Bad inh: 71; Hck Nef HTS: inactive; Mcl1 Bid PPI: inactive; Mcl-1 Bim block: inactive; Mcl1-Noxa inh: inactive

How did COc1nc(-c2ccccc2)cc(-c2ccc3c(c2)OCO3)c1C#N do in these assays?
14-3-3 Bad inh: inactive; Hck Nef HTS: inactive; Mcl1 Bid PPI: 55.7; Biofilm kill mix: inactive; Mcl1-Noxa inh: inactive

Bioassay records (PubChem BioAssay)
